Measured values reported in ChEMBL document CHEMBL1275319, “Synthesis and cytotoxicity evaluation of novel 1,4-disubstituted 1,2,3-triazoles via CuI catalysed 1,3-dipolar cycloaddition” (Eur J Med Chem, 2010).

Experiments:
A549 = assay: Antiproliferative activity against human A549 cells after 48 hrs by MTT assay; format: functional, cell-based; conditions: A549, 48 h
Summary of the method: (§1)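 MTT viability read-out; cells cultured in DMEM and exposed to compound for 48 h. IC50 taken as the concentration giving 50% inhibition of tumour cell proliferation.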

HT-29 = assay: Antiproliferative activity against human HT-29 cells after 48 hrs by MTT assay; format: functional, cell-based; conditions: HT-29, 48 h; summary of the method: as §1
HeLa = assay: Antiproliferative activity against human HeLa cells after 48 hrs by MTT assay; format: functional, cell-based; summary of the method: as §1
[1] = Inhibition of tubulin polymerization at 30 uM
Summary of the method: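 GTP addition starts the reaction, run protected from light at 37 °C. Polymerization followed as fluorescence increase at 360/420 nm excitation/emission; % inhibition calculated against untreated control.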

[2] = Inhibition of tubulin polymerization at 3 uM
Summary of the method: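 Reaction started by GTP addition and run protected from light at 37 °C. Polymerization followed as fluorescence increase at 360/420 nm excitation/emission. Percent inhibition calculated relative to untreated control.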

Structure (SMILES): Cc1cc(C)c(-c2cn(CC(=O)c3ccccc3)nn2)cc1C
- IC50 (A549): 91 µM
- IC50 (HT-29): 190 µM
- IC50 (HeLa): > 300 µM
- inhibition [1]: 6.6%

Structure (SMILES): O=C(Cn1cc(-c2ccccc2)nn1)c1ccc(Cl)cc1
- IC50 (A549): > 300 µM
- IC50 (HT-29): > 300 µM
- IC50 (HeLa): > 300 µM

Structure (SMILES): O=C(Cn1cc(CO)nn1)c1ccccc1
- IC50 (A549): > 300 µM
- IC50 (HT-29): > 300 µM
- IC50 (HeLa): > 300 µM

Structure (SMILES): CCCCCCc1cn(CC(=O)c2ccccc2)nn1
- IC50 (A549): > 300 µM
- IC50 (HT-29): > 300 µM
- IC50 (HeLa): > 300 µM

Structure (SMILES): Cc1ccc(C(=O)Cn2cc(-c3ccccc3)nn2)cc1
- IC50 (A549): > 300 µM
- IC50 (HT-29): > 300 µM
- IC50 (HeLa): > 300 µM

Structure (SMILES): COc1cc2c(c(OC)c1OC)-c1ccc(OC)c(=O)cc1[C@@H](NC(C)=O)CC2 [COLCHICINE]
- IC50 (A549): < 1 µM
- IC50 (HT-29): < 1 µM
- IC50 (HeLa): < 1 µM
- inhibition [2]: 53.8%

Structure (SMILES): O=C(Cn1cc(-c2ccsc2)nn1)c1ccccc1
- IC50 (A549): 260 µM
- IC50 (HT-29): > 300 µM
- IC50 (HeLa): > 300 µM

Structure (SMILES): CCCCCc1ccc(-c2cn(CC(=O)c3ccccc3)nn2)cc1
- IC50 (A549): > 300 µM
- IC50 (HT-29): > 300 µM
- IC50 (HeLa): > 300 µM

Structure (SMILES): CC(C(=O)c1ccccc1)n1cc(-c2ccccc2)nn1 (configuration not stated)
- IC50 (A549): > 300 µM
- IC50 (HT-29): > 300 µM
- IC50 (HeLa): > 300 µM

Structure (SMILES): COc1ccc(C(=O)Cn2cc(-c3ccccc3)nn2)cc1
- IC50 (A549): > 300 µM
- IC50 (HT-29): 49 µM
- IC50 (HeLa): > 300 µM
- inhibition [1]: 14.1%

Structure (SMILES): COc1cc([C@@H]2c3cc4c(cc3[C@H](O)[C@H]3COC(=O)[C@H]23)OCO4)cc(OC)c1OC
- inhibition [2]: 58.1%

Structure (SMILES): COc1ccc2cc(-c3cn(CC(=O)c4ccccc4)nn3)ccc2c1
- IC50 (A549): > 300 µM
- IC50 (HT-29): > 300 µM
- IC50 (HeLa): > 300 µM

Structure (SMILES): O=C(Cn1cc(-c2ccccc2)nn1)c1ccccc1
- IC50 (A549): > 300 µM
- IC50 (HT-29): > 300 µM
- IC50 (HeLa): > 300 µM

Structure (SMILES): Cc1ccc(-c2cn(CC(=O)c3ccccc3)nn2)cc1
- IC50 (A549): 292 µM
- IC50 (HT-29): 238 µM
- IC50 (HeLa): > 300 µM
- inhibition [1]: 2.8%

Structure (SMILES): CCC(C(=O)c1ccccc1)n1cc(-c2ccccc2)nn1 (configuration not stated)
- IC50 (A549): 26 µM
- IC50 (HT-29): 116 µM
- IC50 (HeLa): 155 µM
- inhibition [1]: 19.3%

Structure (SMILES): O=C(Cn1cc(-c2ccccc2)nn1)c1ccc(Br)cc1
- IC50 (A549): > 300 µM
- IC50 (HT-29): > 300 µM
- IC50 (HeLa): > 300 µM

Structure (SMILES): COc1ccc(-c2cn(CC(=O)c3ccccc3)nn2)cc1
- IC50 (A549): 187 µM
- IC50 (HT-29): > 300 µM
- IC50 (HeLa): > 300 µM

Structure (SMILES): O=C(Cn1cc(-c2ccccn2)nn1)c1ccccc1
- IC50 (A549): > 300 µM
- IC50 (HT-29): > 300 µM
- IC50 (HeLa): > 300 µM
